The text below walks through data of the M2OR odorant receptor database.

Holding throughout (details): stereoisomer not certain
One test deals with T1, OR51B5 (Homo sapiens) (UniProt Q9H339).
T1 sequence (whole entry): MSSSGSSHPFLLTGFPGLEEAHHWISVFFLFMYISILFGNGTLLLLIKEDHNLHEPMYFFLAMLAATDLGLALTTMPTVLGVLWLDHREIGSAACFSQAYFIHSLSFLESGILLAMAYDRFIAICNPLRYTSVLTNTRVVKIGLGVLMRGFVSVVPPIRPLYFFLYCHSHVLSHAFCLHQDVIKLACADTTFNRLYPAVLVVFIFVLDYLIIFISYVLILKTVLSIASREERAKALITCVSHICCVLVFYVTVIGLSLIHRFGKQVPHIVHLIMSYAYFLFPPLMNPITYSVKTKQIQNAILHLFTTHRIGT
The gist of the method:
(§1)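 Assay methods differ from source to source, frequently being transient luciferase assays in mammalian cell lines. For each receptor–molecule pair, the label responsive (active) applies when the original authors judged the measured signal statistically different from baseline, and non-responsive (inactive) applies otherwise.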

In a further test the target is T2, OR51E1 (Homo sapiens) (UniProt Q8TCB6).
T2 sequence (whole entry): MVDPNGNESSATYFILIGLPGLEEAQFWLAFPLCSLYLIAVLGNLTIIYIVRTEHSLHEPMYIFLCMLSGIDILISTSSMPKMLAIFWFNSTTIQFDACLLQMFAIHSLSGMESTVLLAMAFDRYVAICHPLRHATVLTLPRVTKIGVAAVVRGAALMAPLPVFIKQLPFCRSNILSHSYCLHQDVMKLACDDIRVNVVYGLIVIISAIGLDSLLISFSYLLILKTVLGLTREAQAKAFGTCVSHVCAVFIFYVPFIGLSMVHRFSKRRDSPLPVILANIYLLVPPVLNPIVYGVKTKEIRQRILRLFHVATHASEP
The gist of the method:
as §1

For another test, the target named is T3, OR51E2 (Homo sapiens) (UniProt Q9H255).
T3 sequence (whole entry): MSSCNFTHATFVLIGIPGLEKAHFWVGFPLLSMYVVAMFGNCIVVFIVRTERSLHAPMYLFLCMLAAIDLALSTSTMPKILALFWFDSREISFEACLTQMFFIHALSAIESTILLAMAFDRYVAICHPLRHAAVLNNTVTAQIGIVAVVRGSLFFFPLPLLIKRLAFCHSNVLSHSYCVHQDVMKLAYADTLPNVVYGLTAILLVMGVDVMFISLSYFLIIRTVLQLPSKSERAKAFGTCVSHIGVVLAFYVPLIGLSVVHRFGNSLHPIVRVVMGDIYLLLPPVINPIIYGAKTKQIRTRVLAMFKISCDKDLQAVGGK
The gist of the method:
as §1

The structures appear in SMILES notation.

Regarding `COc1ccc2[nH]cc(CCNC(C)=O)c2c1`, the “odorant receptor agonist call” value in the test with OR51B5 (Homo sapiens) was “inactive”.

On to `C=CCOC(=O)CCCCCC`, for which the “odorant receptor agonist call” value in the test with OR51E1 (Homo sapiens) and with OR51E2 (Homo sapiens) was “inactive” in each case.

As to `CCCCCC1=C(C)CCC1=O`, the “odorant receptor agonist call” value with OR51E1 (Homo sapiens) and in the test with OR51E2 (Homo sapiens) was “inactive” each time.

For `CCC(=O)O`, the “odorant receptor agonist call” value with OR51B5 (Homo sapiens) and in the test with OR51E1 (Homo sapiens) was “inactive” in each case. The “odorant receptor agonist call” value in the test with OR51E2 (Homo sapiens) is “active”.

For the compound `CCCCCCC(=O)[O-].[H+]`, the “odorant receptor agonist call” value with OR51B5 (Homo sapiens), with OR51E1 (Homo sapiens) and with OR51E2 (Homo sapiens) was “inactive” throughout.
